# MrgX1 antag – antagonists of human MrgX1 receptor | Q96LB2 | MRGX1-HEK293 calcium flux, Fluo-4, BAM8-22 antagonism; hits give low values | B-score at 10 µM | actives 1.3% (n = 310,000);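 active = calcium-response B-score plate-corrected more than 3 library SD below zero, starting fluorescence within 5 deviations, no agonist response on first addition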;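 also: peak minus trough fluorescence over baseline after final BAM8-22 challenge near maximal dose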
# Target sequence (Q96LB2 whole entry, looked up): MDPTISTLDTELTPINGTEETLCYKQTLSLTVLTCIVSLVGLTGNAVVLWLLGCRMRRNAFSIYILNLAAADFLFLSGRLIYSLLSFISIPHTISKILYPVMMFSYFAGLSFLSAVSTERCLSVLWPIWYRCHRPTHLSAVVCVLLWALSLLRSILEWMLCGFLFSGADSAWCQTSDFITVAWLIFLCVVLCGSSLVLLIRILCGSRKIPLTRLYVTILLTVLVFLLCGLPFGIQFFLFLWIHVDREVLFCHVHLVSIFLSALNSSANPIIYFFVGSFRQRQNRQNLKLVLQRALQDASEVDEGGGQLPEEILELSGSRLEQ
# RGS4 act – RGS4 potentiation or activation; AID 463111; actives 0.92% (n = 310,000); HEK293 M3R/inducible RGS4, carbachol calcium flux Fluo4; hits give low values; B-score at 10 µM;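 active = B-score of the integrated calcium signal more than 4 SD below the library mean, with starting fluorescence not abnormally high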;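 also: negative B-score means reduced calcium response which marks RGS4 activation or potentiation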
#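 Material: Inducible-RGS4 HEK293 cells carrying M3 receptor; also added: carbachol at ECmax as muscarinic agonist stimulus; incubation: compound preincubation 20 min at room temperature before agonist; signal: Fluo4-AM (2 µM) calcium-flux fluorescence, kinetic read; measure: integrated calcium ratio converted to B score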
# RGS4 block – inhibitors of human RGS4; B-score at 10 µM; HEK293 M3R/RGS4 inducible, Fluo-4 calcium flux; hits give high values; triggered by carbachol at its EC20; P49798; actives 0.45% (n = 310,000);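 active = B-score, a plate-corrected calcium signal, over three deviations above library mean, with baseline fluorescence within five deviations of library mean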;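 also: RGS4 expression induced by doxycycline in cells with stable M3 receptor; B-score is computed from the integrated fluorescence ratio over baseline after carbachol; higher B-score means a larger calcium signal and so more RGS4 inhibition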
# Target sequence (P49798 whole entry, looked up): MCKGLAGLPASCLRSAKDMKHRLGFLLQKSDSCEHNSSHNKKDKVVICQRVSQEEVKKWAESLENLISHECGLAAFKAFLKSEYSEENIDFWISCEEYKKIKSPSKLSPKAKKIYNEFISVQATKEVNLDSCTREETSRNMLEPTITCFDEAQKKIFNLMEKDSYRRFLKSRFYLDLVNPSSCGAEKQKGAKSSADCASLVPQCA
# MrgX1 agonist – agonists of human MrgX1 receptor | Q96LB2 | MrgX1-HEK293 cells, Fluo-4 calcium fluorescence, agonist mode; hits give high values | B-score at 10 µM | actives 0.44% (n = 310,000);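 active = calcium response B-score plate-corrected fluorescence ratio at least 3 library SD, with starting fluorescence B-score inside 5 SD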
#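 System: HEK293 cells stably expressing human MrgX1 receptor; Dosing: test compound in the initial addition of three; Schedule: overnight plating, then 30 min 37 °C plus 30 min room-temperature dye loading; Detection: kinetic calcium dye fluorescence, Fluo-4 NW; Controls: per-plate positive and negative controls for Z′ factor.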
# PHOSPHO1 inh – inhibitors of human PHOSPHO1 phosphatase. Q8TCT1. recombinant PHOSPHO1, absorbance phosphatase assay. inhibition, % at 13.3 µM. actives 1.1% (n = 290,000). AID 1565; in the data active = inhibition above about 60%
# MrgX1 allo act – human MrgX1 positive allosteric modulation, primary screen. Q96LB2. MrgX1-HEK293, Fluo-4 calcium flux, FDSS; hits give high values. B-score at 10 µM. actives 0.63% (n = 310,000). AID 588675;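 active = plate-corrected calcium response at least 3 library SD above typical, normal starting fluorescence, not activating the receptor alone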;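 also: compound read alongside a low EC10 to EC30 dose of BAM8-22 agonist; peak minus trough fluorescence over baseline measured at the second addition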
# RGS4 block valid – RGS4 inhibitor validation; shares compounds with RGS4 block; HEK293 M3R/RGS4, carbachol calcium Fluo-4 fluorescence; carbachol added at its EC20; 0 = buffer wells, 100 = carbachol control; calcium response, % at 10 µM; actives 65% (n = 1,700);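 active = duplicate-averaged calcium response above the buffer-only control mean plus 5 SD of those controls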;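 also: integrated fluorescence ratio F max minus min over baseline F0; higher response in RGS4-induced cells means RGS4 inhibition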
# M3R Ca ctr – checks RGS4 inhibitor effects in non-induced HEK293 M3R cells; shares compounds with RGS4 block; carbachol calcium Fluo-4; submaximal (EC20) carbachol stimulus; buffer wells 0%, carbachol control wells 100%; activity (percent), % at 10 µM; actives 20% (n = 1,900); call rule not given here;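 also: RGS4 induction absent so cells express M3R without RGS4; higher means more calcium signal and flags a non-specific hit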
# RGS4 inh ctr2 – second RGS4 inhibitor counter-screen in uninduced cells lacking carbachol; calcium response (agonist-mode artifact), % at 10 µM; HEK293 M3R/RGS4 non-induced, Fluo-4 calcium, no carbachol; normalised: buffer wells 0%, carbachol wells 100%; actives 22% (n = 1,900); shares compounds with RGS4 block;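 active = duplicate-averaged calcium rise in uninduced cells above buffer wells' mean plus 5 SD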
# A number is an active result; - = inactive; . = no result shown. Most compounds without a hit are left out; they make up all but 4.5% or so of the library.
SMILES,MrgX1 antag,RGS4 act,RGS4 block,MrgX1 agonist,PHOSPHO1 inh,MrgX1 allo act,RGS4 block valid,M3R Ca ctr,RGS4 inh ctr2
Cc1cc(C)c[n+](-c2[nH]c(=O)sc2/C=N/N=C(\[O-])c2cccnc2)c1,-,-,-,-,-,-,.,.,.
COc1cc(/C=C2\S/C(=N/S(=O)(=O)c3ccccc3)NC2=O)c([N+](=O)[O-])cc1OC,-,-,6.8,-,-,-,30%,68%,-
Nc1nc(Cl)cc(N2CCC(c3cc(-c4ccc(Cl)cc4Cl)n[nH]3)CC2)n1,-,-,7.3,-,-,-,16%,-,-
NC(=S)N/N=C/c1ccc(-c2cc(Cl)cc(Cl)c2)o1,-,-,-,-,-,-,.,.,.
COc1ccc(Nc2nc(N3CCCCC3)nc(N3CCCCC3)n2)c(OC)c1,-,-,5.49,-,-,-,9.0%,-,-
O=c1[nH]c2cc3c(cc2cc1CN(Cc1cccnc1)Cc1nnnn1Cc1ccco1)OCCO3,-,-,-,-,-,-,-,-,-
CCN(C#N)c1nc(NC(C)C)nc(NC(C)C)n1,-,-,-,-,-,-,-,-,-
COc1ccc(S(=O)(=O)/N=C2/NC(=O)/C(=C\c3cc(OC)c(OC)cc3[N+](=O)[O-])S2)cc1,-,-,-,-,-,-,-,-,-
O=[N+]([O-])c1ccc(Cl)c(-c2ccc(/C=N/n3cnnc3)o2)c1,-,-,-,-,-,-,.,.,.
CCn1cc([N+](=O)[O-])c(C(=O)N2N=C(c3ccc(O)c(OC)c3)CC2c2ccccc2O)n1 (stereo not drawn),-,-,-,-,-,-,.,-,-
COc1ccc(-c2oc(NC(=O)CCl)c(C#N)c2-c2ccc(OC)cc2)cc1,-,-,11.1,-,-,-,58.5%,-,-
C=CCn1c(=N)c(C(=O)NCCCOC)cc2c(=O)n3cccc(C)c3nc21,-,-,-,-,-,-,.,.,.
NNC(=O)COc1ccc(-c2n[nH]c(C(F)(F)F)c2-c2ccc(Br)cc2)c(O)c1,-,-,8.07,-,-,-,55.5%,61.5%,-
O=C(O)CCCCCN1C(=O)C2CCCCC2C1=O (stereo not drawn),-,-,-,-,-,-,.,.,.
COc1ccc(CNCc2cccc(Oc3ccccc3)c2)cc1,-,-,-,-,-,-,.,.,.
CCOC(=O)c1c(-c2ccc(C)o2)csc1NC(=O)CSc1nnc(C)s1,-,-,-,-,-,-,-,-,-
CCc1nnc(NC(=O)c2cc(-c3cccnc3)nc3ccccc23)s1,-,-,-,-,-,-,.,-,-
CCCC(=O)NCCc1nc2cc([N+](=O)[O-])ccc2n1C,-,-,-,-,-,-,.,.,.
Cc1ccc(-c2ccc(/C=N\NC(=O)C3C(=O)NCC3c3ccccc3)o2)cc1Cl (stereo not drawn),-,-,-,-,60,-,.,-,-
Cc1[nH]n(-c2ccc(Cl)cc2)c(=O)c1C=Nc1ccc(S(=O)(=O)N2CCOCC2)cc1,-,-,6.27,-,-,-,31.5%,55.0%,-
CCOC(=O)[C@@H]1[C@H]2COc3ccccc3[C@@H]2N2C(=O)N(c3ccc(OC)cc3)C(=O)[C@]12C,-,-,-,-,.,-,-,-,7.5%
C=CCNC(=O)COC(=O)c1nc2nccc(C)n2n1,-,-,-,-,-,-,.,-,-
Cc1ccsc1/C=N/NC(=S)NCc1ccccc1,-,-,-,-,-,-,.,-,-
O=C(N/N=C/c1cc2cc3c(cc2nc1Cl)OCO3)c1ccncc1,-,-,7.8,-,-,-,-,-,-
Oc1c(Br)cc(Br)cc1C=Nc1ccc2c(c1)OCO2,-,-,-,-,-,-,-,-,48.0%
SMILES,MrgX1 antag,RGS4 act,RGS4 block,MrgX1 agonist,PHOSPHO1 inh,MrgX1 allo act,RGS4 block valid,M3R Ca ctr,RGS4 inh ctr2
CCOC(=O)[C@@H]1[C@H]2COc3ccccc3[C@@H]2N2C(=O)N(c3ccc(C(F)(F)F)cc3)C(=O)[C@]12C,-,-,-,-,.,-,-,-,-
Cc1cccc(N2C(=O)/C(=C/c3cccnc3)SC2=S)c1,-,-,4.9,-,-,-,19%,42%,-
CCOC(=O)c1ccc(CC(=O)c2ccc(O)cc2O)o1,-,-,-,-,-,-,.,.,.
O=C(CNC(=O)c1ccccc1F)NCCOc1ccccc1Cl,-,-,-,-,-,-,.,.,.
CCOc1cccc(-c2c(C(=O)N/N=C/c3ccco3)nnn2-c2nonc2N)c1,-,-,-,-,-,-,-,-,-
O=C(/C=C/c1ccc(O)c(O)c1)c1ccc(S(=O)(=O)N2CCCCCC2)cc1,-,-,15.7,-,-,-,23.0%,43.5%,-
Cc1cccc(N=N/C(=C\O)C(=O)c2ccc(Br)cc2)c1,-,-,5.27,-,-,-,26.0%,-,-
CCN1CCc2nc3sc(C(=O)N4CCc5ccccc5C4)c(N)c3cc2C1,-,-,-,-,-,-,.,.,.
CCCCCCCn1c2c(c(=N)c3ccccc31)CCC2,-,-,-,-,-,-,.,.,.
COc1ccc(N2CCN(C(=O)CSc3nnc(NC(=O)C4CC4)s3)CC2)cc1,-,-,-,-,-,-,.,.,.
OC1(c2ccc(Br)cc2)CN(c2ccccc2)C2=[N+]1CCS2 (stereo not drawn),-,-,-,-,-,-,.,.,.
Cc1ccccc1-n1c(SCC(=O)N/N=C/c2sccc2C)nc2ccccc2c1=O,-,-,5.54,-,-,-,-,-,-
CC(=O)Nc1cc(C(=O)NCc2ccco2)ccc1Sc1ccc(C)cc1,-,-,-,-,-,-,.,.,.
C[n+]1cn(Cc2cc(Cl)ccc2OC(F)F)c2ccccc21,-,-,-,-,-,-,.,.,.
CC(C)(C)c1cc(NCCCn2ccnc2)n2ncc(-c3ccccc3)c2n1,-,-,9,-,-,-,10%,-,-
COc1cc(OC)cc(C(=O)NCCc2ccc(OC)c(OC)c2)c1,-,-,-,-,.,-,.,.,.
Cc1nc(Nc2nc3ccccc3o2)nc(C)c1C(=O)Nc1ccc(F)cc1,-,-,4.72,-,-,-,7.0%,-,-
C=C(C)CC(NCCc1ccccc1)c1ccco1 (stereo not drawn),.,-,-,.,-,.,.,.,.
O=C(CN1C(=O)S/C(=C\C=C\c2ccccc2)C1=O)N1CCCCC1,-,-,-,-,-,-,.,-,-
CC(NCC(O)COC1CCC(C(C)(C)C)CC1)c1ccccc1 (stereo not drawn),-,-,10.3,-,-,-,5.0%,-,-
CCC(=O)NCCc1nc2cc(NC(=O)c3ccco3)ccc2n1C,-,-,-,-,-,-,-,-,-
CCn1cc(/C=N\NC(=O)C2(C)CC2(Cl)Cl)c(C)n1 (stereo not drawn),-,-,-,-,-,-,.,.,.
COc1ccc(-c2coc3cc(O)cc(O)c3c2=O)cc1OC,-,-,-,-,-,-,.,.,.
